Assay results as given in ChEMBL document CHEMBL1142893, “Synthesis and biological evaluation of novel 5(H)-phenanthridin-6-ones, 5(H)-phenanthridin-6-one diketo acid, and polycyclic aromatic diketo acid analogs as new HIV-1 integrase inhibitors” (Bioorg Med Chem, 2007).
Calls of active or inactive are those of the source. The rule behind the calls is not given here.

What was measured:
[1] = target: T1, Human immunodeficiency virus type 1 integrase (Human immunodeficiency virus 1, UniProt Q7ZJM1); experiment: Inhibition of HIV1 integrase 3'-end processing activity
T1 sequence (Q7ZJM1 whole entry): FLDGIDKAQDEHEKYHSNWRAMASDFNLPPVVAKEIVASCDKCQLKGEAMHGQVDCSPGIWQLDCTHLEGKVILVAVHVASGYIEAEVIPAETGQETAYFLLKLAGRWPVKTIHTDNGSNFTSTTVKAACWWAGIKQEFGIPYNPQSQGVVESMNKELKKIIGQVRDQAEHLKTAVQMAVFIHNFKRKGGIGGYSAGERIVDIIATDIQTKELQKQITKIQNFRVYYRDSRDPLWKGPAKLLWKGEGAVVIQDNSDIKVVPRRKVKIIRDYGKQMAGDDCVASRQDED
In short: (§1)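 Wild-type integrase at 200 nM final was preincubated with inhibitor for 30 min at 30 °C. Reaction buffer: 50 mM NaCl, 1 mM HEPES pH 7.5, EDTA, dithiothreitol, 10% glycerol, 7.5 mM MnCl₂, 0.1 mg/mL BSA, 10 mM 2-mercaptoethanol, 10% DMSO, 25 mM MOPS pH 7.2.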

[2] = target: T1, Human immunodeficiency virus type 1 integrase; experiment: Inhibition of HIV1 integrase strand transfer activity; in short: as §1
[3] = system: Human immunodeficiency virus 1; experiment: Antiviral activity against HIV1 LAI replication in human PBMC after 5 days; format: functional, organism-based; settings: for EC50 / EC90: Human immunodeficiency virus 1, LAI, 120 h
In short: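 PBMC (10⁷ cells/flask) stimulated 3 days with phytohemagglutinin, then infected with HIV-1 LAI at 100 50% tissue culture infective doses. Cultures were kept 5 days with compound at serial 1-log dilutions. Cells were removed by centrifugation (400g, 10 min, 4 °C), and the clarified supernatant was assayed for reverse transcriptase activity.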

PBMC = experiment: Cytotoxicity against human PBMC after 6 days; format: cell-based; settings: 144 h; for IC50: Homo sapiens, PBMC
In short: (§2)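 Uninfected cells (CEM leukemia cells; PBMC from whole blood of healthy donors) cultured with or without compound for 6 days. Afterwards cells were stained with Trypan blue and counted for proliferation and viability. Values reflect effects on cell growth.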

CCRF-CEM = experiment: Cytotoxicity against human CEM cells after 6 days; format: cell-based; settings: 144 h; for IC50: Homo sapiens, CCRF-CEM; in short: as §2
Vero = experiment: Cytotoxicity against Vero cells after 3 days; format: cell-based; settings: Chlorocebus sabaeus, 72 h
[4] = system: Human immunodeficiency virus 1; experiment: Antiviral activity against HIV1 LAI replication in MOLT4 cells; format: functional, organism-based; settings: Human immunodeficiency virus 1, LAI, MOLT-4
[5] = Selectivity index, ratio of EC50 for HIV1 LAI to IC50 for human PBMC; format: functional

Row | SMILES | IC50 [1] [µM] | IC50 [2] [µM] | further results
1 | Cc1ccc2oc3nc(C)c(C(=O)CC(=O)C(=O)O)cc3c(=O)c2c1 | 92 | 16 | –
2 | O=c1[nH]c2ccc(Br)cc2c2ccccc12 | 225 | 78 | –
3 | O=C(O)C(=O)CC(=O)c1ccc2c(ccc3ccccc32)c1 | 23 | 4.8 | EC50 [3]: 26.6 µM; EC90 [3]: > 100 µM; IC50 (PBMC): > 100 µM; IC50 (CCRF-CEM): 16.2 µM; IC50 (Vero): 10.8 µM
4 | Cc1cccc2c1[nH]c(=O)c1ccccc12 | > 1000 | > 1000 | –
5 | O=C(O)C(=O)CC(=O)c1cc2ccccc2c2ccccc12 | 9 | 0.38 | EC50 [3]: 83.7 µM; EC90 [3]: > 100 µM; IC50 (PBMC): 83.5 µM; IC50 (CCRF-CEM): 73.1 µM; IC50 (Vero): > 100 µM
6 | Cc1cc(C)c2[nH]c(=O)c3ccccc3c2c1 | 1000 | > 1000 | –
7 | Cc1cccc2c1[nH]c(=O)c1ccc(C(F)(F)F)cc12 | 449 | 109 | –
8 | O=C(O)c1ccc2[nH]c(=O)c3ccccc3c2c1 | > 500 | 203 | –
9 | O=c1[nH]c2ccc(Cl)cc2c2ccccc12 | 500 | 100 | –
10 | O=C(O)C(=O)CC(=O)c1ccc2ccccc2c1 | 54 | 7 | –
11 | COC(=O)C(=O)CC(=O)c1ccc(-c2ccccc2C(=O)OC)c([N+](=O)[O-])c1 | 102 | 27 | –
12 | Nc1ccc2[nH]c(=O)c3ccccc3c2c1 | 206 | 267 | –
13 | N#Cc1cccc(CNc2ccc3[nH]c(=O)c4ccccc4c3c2)c1 | > 500 | > 500 | –
14 | O=C(O)C(=O)CC(=O)c1cc(OCc2ccccc2)cc(OCc2ccccc2)c1 | – | – | Activity [3]: inactive; EC50 [4]: 5.7 µM; Activity (PBMC; human, pbmc): Not Active; Activity (CCRF-CEM; human, ccrf-cem): Not Active; Activity (Vero): Not Active
15 | O=c1[nH]c2ccc(C(F)(F)F)cc2c2ccccc12 | > 1000 | 900 | –
16 | Cc1cc(C)c2[nH]c(=O)c3ccc(C(F)(F)F)cc3c2c1 | > 500 | > 500 | –
17 | O=C(O)C(=O)CC(=O)c1ccc2ccc3cccc4ccc1c2c34 | 7 | 0.53 | –
18 | O=c1[nH]c2ccc(S(=O)(=O)c3ccccc3)cc2c2ccccc12 | > 500 | 415 | –
19 | CCNc1ccc2[nH]c(=O)c3ccccc3c2c1 | > 500 | > 500 | –
20 | O=C(O)C(=O)CC(=O)c1ccc2ccc3ccccc3c2c1 | 25 | 2.7 | EC50 [3]: 8 µM; EC90 [3]: 72.8 µM; IC50 (PBMC): 81 µM; Selectivity index [5]: 10; IC50 (CCRF-CEM): 56.4 µM; IC50 (Vero): > 100 µM
21 | COC(=O)c1ccccc1-c1ccc(C(=O)CC(=O)C(=O)O)cc1[N+](=O)[O-] | 26 | 7 | –

Row | SMILES | IC50 [1] [µM] | IC50 [2] [µM] | further results
22 | O=C(O)C(=O)CC(=O)c1ccc(N2CCOCC2)cc1 | > 100 | 23 | –
23 | Cc1nc2oc3ccccc3c(=O)c2cc1C(=O)CC(=O)C(=O)O | > 100 | 35 | –
24 | N#Cc1cccc(CN(Cc2cccc(C#N)c2)c2ccc3[nH]c(=O)c4ccccc4c3c2)c1 | > 500 | > 500 | –
25 | N#Cc1ccc(CNc2ccc3[nH]c(=O)c4ccccc4c3c2)cc1 | > 500 | > 500 | –
26 | COc1ccc2[nH]c(=O)c3ccccc3c2c1 | > 500 | 500 | –
27 | Cc1cccc2c1[nH]c(=O)c1ccc(C#N)cc12 | > 500 | 500 | –
28 | O=C(O)C(=O)CC(=O)c1ccc(Br)c(CC(=O)c2ccccc2)c1 | > 500 | > 500 | –
29 | Cc1cc(C)c2[nH]c(=O)c3cc(C#N)ccc3c2c1 | 300 | 333 | –
30 | N#Cc1ccc(CN(Cc2ccc(C#N)cc2)c2ccc3[nH]c(=O)c4ccccc4c3c2)cc1 | 500 | 62 | –
31 | O=C(Nc1ccc2[nH]c(=O)c3ccccc3c2c1)c1ccccc1 | > 500 | > 500 | –
32 | COC(=O)C(=O)CC(=O)c1ccc(Br)c(CC(=O)c2ccccc2)c1 | > 500 | > 500 | –
33 | Cc1cccc2c1[nH]c(=O)c1cc(C#N)ccc12 | > 500 | > 500 | –
34 | N#Cc1ccc2[nH]c(=O)c3ccccc3c2c1 | > 500 | 400 | –
35 | Cc1ccc2cc(C(=O)CC(=O)C(=O)O)ccc2c1 | 11 | 3 | –
36 | O=C(O)C(=O)CC(=O)c1ccc2cc3ccccc3cc2c1 | 32 | 13 | –
37 | Cc1cc(C)c2[nH]c(=O)c3ccc(C#N)cc3c2c1 | > 500 | > 500 | –
38 | O=C(O)C(=O)CC(=O)c1c2ccccc2cc2ccccc12 | 54 | 1.7 | EC50 [3]: > 100 µM; EC90 [3]: > 100 µM; IC50 (PBMC): > 100 µM; IC50 (CCRF-CEM): > 100 µM; IC50 (Vero): > 100 µM
39 | O=C(O)C(=O)CC(=O)c1ccc2c(c1)[nH]c(=O)c1ccccc12 | 400 | 65 | –
40 | Cc1cn([C@H]2C[C@H](N=[N+]=[N-])[C@@H](CO)O2)c(=O)[nH]c1=O [ZIDOVUDINE] | – | – | EC50 [3]: 0.00073 µM; EC90 [3]: 0.019 µM; IC50 (PBMC): > 100 µM; IC50 (Vero): 50 µM
41 | CC(=O)Nc1ccc2[nH]c(=O)c3ccccc3c2c1 | > 500 | 500 | –
